Data taken from ChEMBL document CHEMBL1156597, “Structure-activity relationship of kahalalide F synthetic analogues” (J Med Chem, 2008).

What was measured:
HT-29 = assay: Cytotoxicity against human HT29 cells after 48 hrs by SRB assay; type: functional, cell-based; conditions: Homo sapiens, HT-29, 48 h; for CC50: read-out: LC50 (the source's name)
Summary of the method: (§1)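 Cells grown in RPMI 1640 with 10% FBS and penicillin/streptomycin at 37 °C and 5% CO₂, trypsinized, then seeded at 5 × 10³/well. After 18 h drug-free attachment, samples in DMSO/EtOH/PBS (0.5:0.5:99) were added for 48 h continuous exposure. Cells were fixed with cold TCA (1 h, 4 °C) and stained with SRB (10 min). Tris-solubilized stain read at 490 nm. Triplicate wells, mean ± SD; GI₅₀ derived.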

HeLa = assay: Cytotoxicity against human HeLa cells after 48 hrs by SRB assay; type: functional; conditions: for CC50: read-out: LC50 (the source's name); summary of the method: as §1
SK-BR-3 = assay: Cytotoxicity against human SKBR3 cells after 48 hrs by SRB assay; type: functional; conditions: SK-BR-3, 48 h; for GI50: read-out: GI50; for CC50: read-out: LC50 (the source's name); summary of the method: as §1
LoVo [1] = assay: Cytotoxicity against human LoVo cells after 48 hrs by SRB assay; type: functional; conditions: for CC50: read-out: LC50 (the source's name)
K562 = assay: Cytotoxicity against human K562 cells after 48 hrs by SRB assay; type: functional; conditions: K562, 48 h; for CC50: read-out: LC50 (the source's name); summary of the method: as §1
LoVo [2] = assay: Cytotoxicity against human doxorubicin resistant LoVo cells after 48 hrs by SRB assay; type: functional; conditions: for CC50: read-out: LC50 (the source's name); summary of the method: as §1
A549 = assay: Cytotoxicity against human A549 cells after 48 hrs by SRB assay; type: functional, cell-based; conditions: Homo sapiens, A549, 48 h; for GI50: read-out: GI50; summary of the method: as §1
DU-145 = assay: Cytotoxicity against human DU145 cells after 48 hrs by SRB assay; type: functional, cell-based; conditions: Homo sapiens, DU-145, 48 h; for CC50: read-out: LC50 (the source's name); summary of the method: as §1
PANC-1 = assay: Cytotoxicity against human PANC1 cells after 48 hrs by SRB assay; type: functional; conditions: PANC-1, 48 h; for CC50: read-out: LC50 (the source's name); summary of the method: as §1
[3] = Cytotoxicity against human IGROV-ET cells after 48 hrs by SRB assay; type: functional; conditions: for CC50: read-out: LC50 (the source's name); summary of the method: as §1
LNCaP = assay: Cytotoxicity against human LNcaP cells after 48 hrs by SRB assay; type: functional; conditions: for CC50: read-out: LC50 (the source's name); summary of the method: as §1
[4] = Cytotoxicity against human HeLa-APL cells after 48 hrs by SRB assay; type: functional; summary of the method: as §1
[5] = Cytotoxicity against human IGROV cells after 48 hrs by SRB assay; type: functional; conditions: for CC50: read-out: LC50 (the source's name); summary of the method: as §1
SK-MEL-28 = assay: Cytotoxicity against human SK-MEL-28 cells after 48 hrs by SRB assay; type: functional, cell-based; conditions: Homo sapiens, SK-MEL-28, 48 h; for GI50: read-out: GI50; for CC50: read-out: LC50 (the source's name); summary of the method: as §1

`C/C=C1\NC(=O)[C@H](Cc2ccccc2)NC(=O)[C@@H](C(C)C)NC(=O)[C@@H]([C@H](C)CC)NC(=O)[C@H](NC(=O)[C@H](NC(=O)[C@H](CCCN)NC(=O)[C@H]2CCCN2C(=O)[C@H](NC(=O)[C@@H](NC(=O)[C@@H](NC(=O)[C@H](NC(=O)CC[C@H](C)CC)C(C)C)[C@@H](C)O)C(C)C)C(C)C)[C@H](C)CC)[C@H](C)OC(=O)[C@H](C(C)C)NC1=O` gave a CC50 (HT-29) of 668 nM, a CC50 (HeLa) of 971 nM and a TGI (SK-BR-3) of 425 nM. The GI50 (SK-BR-3) was 469 nM, the CC50 (SK-BR-3) was 383 nM and the GI50 (LoVo [1]) was 690 nM. The TGI (LoVo [1]) was 1180 nM, the CC50 (LoVo [1]) was 1890 nM and the GI50 (K562) was 2180 nM. The TGI (K562) was 1930 nM, the CC50 (K562) was 1930 nM and the GI50 (LoVo [2]) was 690 nM. It also gave a TGI (LoVo [2]) of 1040 nM, a CC50 (LoVo [2]) of 1660 nM and an LC50 (A549) of 1360 nM. It also gave a TGI (A549) of 1420 nM, a GI50 (A549) of 1480 nM and a TGI (DU-145) of 1270 nM. For the same compound, the GI50 (DU-145; read-out: GI50) was 1440 nM, the CC50 (DU-145) was 1130 nM and the CC50 (PANC-1) was 1640 nM. The GI50 [3] was 920 nM, the GI50 ([3]; read-out: GI50) was 1900 nM and the CC50 [3] was 614 nM. For the same compound, the GI50 (LNCaP) was 1470 nM, the TGI (LNCaP) was 1290 nM and the CC50 (LNCaP) was 1130 nM. It also gave a GI50 [4] of 1420 nM, an LC50 (concentration giving 50% net cell kill) [4] of 1240 nM and a TGI [4] of 1420 nM. For the same compound, the GI50 [5] was 776 nM, the GI50 ([5]; read-out: GI50) was 1520 nM and the CC50 [5] was 551 nM. The TGI (SK-MEL-28) was 1270 nM, the GI50 (SK-MEL-28) was 1370 nM and the CC50 (SK-MEL-28) was 1160 nM.
For `C=C1NC(=O)[C@H](Cc2ccccc2)NC(=O)[C@@H](C(C)C)NC(=O)[C@@H]([C@H](C)CC)NC(=O)[C@H](NC(=O)[C@H](NC(=O)[C@H](CCCN)NC(=O)[C@H]2CCCN2C(=O)[C@H](NC(=O)[C@@H](NC(=O)[C@@H](NC(=O)[C@H](NC(=O)CCCC(C)C)C(C)C)[C@@H](C)O)C(C)C)C(C)C)[C@H](C)CC)[C@H](C)OC(=O)[C@H](C(C)C)NC1=O`, the GI50 (HT-29) was 638 nM, the TGI (HT-29) was 804 nM and the CC50 (HT-29) was 612 nM. For the same compound, the CC50 (HeLa) was 646 nM, the TGI (SK-BR-3) was 412 nM and the GI50 (SK-BR-3) was 458 nM. It also gave a CC50 (SK-BR-3) of 360 nM, a GI50 (LoVo [1]) of 309 nM and a TGI (LoVo [1]) of 318 nM. The CC50 (LoVo [1]) was 295 nM, the GI50 (K562) was 2470 nM and the TGI (K562) was 3010 nM. The CC50 (K562) was 1950 nM, the GI50 (LoVo [2]) was 393 nM and the TGI (LoVo [2]) was 3720 nM. For the same compound, the CC50 (LoVo [2]) was 235 nM, the LC50 (A549) was 1070 nM and the TGI (A549) was 1140 nM. For the same compound, the GI50 (A549) was 1200 nM, the GI50 (DU-145) was 901 nM and the GI50 (DU-145; read-out: GI50) was 1110 nM. It also gave a CC50 (DU-145) of 730 nM, a CC50 (PANC-1) of 1790 nM and a GI50 [3] of 366 nM. The GI50 ([3]; read-out: GI50) was 349 nM, the CC50 [3] was 392 nM and the GI50 (LNCaP) was 1440 nM. For the same compound, the TGI (LNCaP) was 1860 nM, the CC50 (LNCaP) was 1410 nM and the GI50 [4] was 893 nM. The LC50 (concentration giving 50% net cell kill) [4] was 791 nM, the TGI [4] was 842 nM and the GI50 [5] was 442 nM. For the same compound, the GI50 ([5]; read-out: GI50) was 630 nM, the CC50 [5] was 334 nM and the TGI (SK-MEL-28) was 1130 nM. For the same compound, the GI50 (SK-MEL-28) was 1100 nM and the CC50 (SK-MEL-28) was 1160 nM.
`C/C=C1\NC(=O)[C@H](Cc2ccccc2)NC(=O)[C@@H](C(C)C)NC(=O)[C@@H](C(C)C)NC(=O)[C@H](NC(=O)[C@H](NC(=O)[C@H](CCCN)NC(=O)[C@H]2CCCN2C(=O)[C@H](NC(=O)[C@@H](NC(=O)[C@@H](NC(=O)[C@H](NC(=O)CCCC(C)C)C(C)C)[C@@H](C)O)C(C)C)C(C)C)C(C)C)[C@H](C)OC(=O)[C@H](C(C)C)NC1=O` gave a GI50 (HT-29) of 2500 nM, a TGI (HT-29) of 2810 nM and a CC50 (HT-29) of 3160 nM. For the same compound, the GI50 (HeLa) was 1400 nM, the TGI (HeLa) was 1260 nM and the CC50 (HeLa) was 1120 nM. It also gave a TGI (SK-BR-3) of 2310 nM, a GI50 (SK-BR-3) of 2120 nM and a CC50 (SK-BR-3) of 1450 nM. The GI50 (LoVo [1]) was 2460 nM, the TGI (LoVo [1]) was 2460 nM and the CC50 (LoVo [1]) was 2480 nM. The CC50 (K562) was 2500 nM, the GI50 (LoVo [2]) was 1430 nM and the TGI (LoVo [2]) was 1670 nM. For the same compound, the CC50 (LoVo [2]) was 1940 nM, the LC50 (A549) was 2000 nM and the TGI (A549) was 3790 nM. The GI50 (A549) was 2400 nM, the TGI (DU-145) was 1180 nM and the GI50 (DU-145; read-out: GI50) was 1360 nM. It also gave a CC50 (DU-145) of 1020 nM, a GI50 (PANC-1) of 4710 nM and a TGI (PANC-1) of 3910 nM. It also gave a CC50 (PANC-1) of 2190 nM, a CC50 [3] of 719 nM and a GI50 (LNCaP) of 2340 nM. For the same compound, the TGI (LNCaP) was 1960 nM, the CC50 (LNCaP) was 1160 nM and the GI50 [4] was 2730 nM. The LC50 (concentration giving 50% net cell kill) [4] was 1690 nM, the TGI [4] was 2790 nM and the CC50 [5] was 762 nM. It also gave a TGI (SK-MEL-28) of 1650 nM, a GI50 (SK-MEL-28) of 1640 nM and a CC50 (SK-MEL-28) of 1660 nM.
With `C/C=C1\NC(=O)[C@H](Cc2ccccc2)NC(=O)[C@@H](C(C)C)NC(=O)[C@@H]([C@H](C)CC)NC(=O)[C@H](NC(=O)[C@H](NC(=O)[C@H](CCCN)NC(=O)[C@H]2CCCN2C(=O)[C@H](NC(=O)[C@@H](NC(=O)[C@@H](NC(=O)[C@H](NC(=O)CC[C@@H](C)CC)C(C)C)[C@@H](C)O)C(C)C)C(C)C)[C@H](C)CC)[C@H](C)OC(=O)[C@H](C(C)C)NC1=O` the GI50 (HT-29) was 730 nM, the TGI (HT-29) was 1020 nM and the CC50 (HT-29) was 2060 nM. It also gave a CC50 (HeLa) of 1070 nM, a TGI (SK-BR-3) of 462 nM and a GI50 (SK-BR-3) of 539 nM. The CC50 (SK-BR-3) was 395 nM, the GI50 (LoVo [1]) was 397 nM and the TGI (LoVo [1]) was 385 nM. It also gave a CC50 (LoVo [1]) of 321 nM, a GI50 (K562) of 2070 nM and a TGI (K562) of 3760 nM. The CC50 (K562) was 2560 nM, the GI50 (LoVo [2]) was 249 nM and the TGI (LoVo [2]) was 250 nM. It also gave a CC50 (LoVo [2]) of 1040 nM, an LC50 (A549) of 1320 nM and a TGI (DU-145) of 2200 nM. For the same compound, the GI50 (DU-145; read-out: GI50) was 1690 nM, the CC50 (DU-145) was 347 nM and the CC50 (PANC-1) was 2200 nM. It also gave a GI50 [3] of 584 nM, a GI50 ([3]; read-out: GI50) of 550 nM and a CC50 [3] of 975 nM. The CC50 (LNCaP) was 2030 nM, the GI50 [4] was 1280 nM and the LC50 (concentration giving 50% net cell kill) [4] was 1140 nM. It also gave a TGI [4] of 1200 nM, a TGI [5] of 1020 nM and a GI50 ([5]; read-out: GI50) of 827 nM. For the same compound, the CC50 [5] was 1220 nM and the CC50 (SK-MEL-28) was 1670 nM.
